These results are taken from ChEMBL document CHEMBL1140586, “Design and synthesis of a functionally selective D3 agonist and its in vivo delivery via the intranasal route” (Bioorg Med Chem Lett, 2007).

Some results are limits rather than exact numbers.

Data set [1] can be described thus: Clearance in human. The class given is ADME, organism-based. Conditions: in vivo.
The nature of data set [2]: Stability in human hepatocytes. The class given is ADME, cell-based, Liver, Hepatocyte. An outline of the steps: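 Rat, dog and human hepatocyte incubations; read-out was the disappearance half-life of parent compound, in minutes.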
The next data set addresses D(2) dopamine receptor (Homo sapiens, UniProt P14416). Kind of data set: Agonist activity at human recombinant dopamine D2 receptor expressed in rat pituitary cells assessed as inhibition of forskolin-stimulated cAMP accumulation. The class given is functional, cell-based, Pituitary gland cell. On the technique in general: cAMP levels reflect the balance of adenylyl cyclase and phosphodiesterase activity.

The target of another data set is D(3) dopamine receptor (Homo sapiens, UniProt P35462). Kind of data set: Agonist activity at human recombinant dopamine D3 receptor expressed in CHO cells assessed as inhibition of forskolin-stimulated cAMP accumulation. The format is functional, cell-based.
Data set [3] is described as follows: Clearance in rat. The format is ADME, organism-based. Particulars: in vivo.

D(2) dopamine receptor, sequence (P14416 whole entry): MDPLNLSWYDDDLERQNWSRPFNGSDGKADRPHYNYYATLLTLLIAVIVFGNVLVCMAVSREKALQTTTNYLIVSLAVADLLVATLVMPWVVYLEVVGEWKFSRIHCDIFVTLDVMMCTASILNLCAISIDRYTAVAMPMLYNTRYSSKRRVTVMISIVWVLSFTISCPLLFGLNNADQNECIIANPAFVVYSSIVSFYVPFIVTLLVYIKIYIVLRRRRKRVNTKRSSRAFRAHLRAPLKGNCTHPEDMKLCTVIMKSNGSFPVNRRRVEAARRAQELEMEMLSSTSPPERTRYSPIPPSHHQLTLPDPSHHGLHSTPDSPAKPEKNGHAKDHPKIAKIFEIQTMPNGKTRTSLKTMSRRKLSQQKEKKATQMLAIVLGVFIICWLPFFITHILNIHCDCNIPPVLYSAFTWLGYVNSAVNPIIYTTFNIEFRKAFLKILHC
D(3) dopamine receptor, sequence (P35462 whole entry): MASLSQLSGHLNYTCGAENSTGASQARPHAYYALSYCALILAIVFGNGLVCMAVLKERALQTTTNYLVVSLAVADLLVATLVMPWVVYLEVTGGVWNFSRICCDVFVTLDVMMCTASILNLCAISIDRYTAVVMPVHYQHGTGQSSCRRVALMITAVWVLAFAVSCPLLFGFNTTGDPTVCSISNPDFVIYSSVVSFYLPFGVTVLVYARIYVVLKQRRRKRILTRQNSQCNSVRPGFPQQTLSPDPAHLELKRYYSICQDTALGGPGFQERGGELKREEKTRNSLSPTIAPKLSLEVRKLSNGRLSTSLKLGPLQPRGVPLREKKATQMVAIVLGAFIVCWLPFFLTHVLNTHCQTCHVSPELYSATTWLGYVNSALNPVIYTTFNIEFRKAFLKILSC

For the compound `CC(C)(C)NCC(O)c1cc(O)cc(O)c1` (configuration not stated) [TERBUTALINE], the clearance (commonly a measure of how efficiently the substance is removed, as volume per time) in data set [1] stood at 3.1 mL/min/kg.

In the case of `CCCN1CCO[C@H](c2ccc(F)c(O)c2)C1`, the half-life (as a rule, the time in which the quantity being followed falls by half) in data set [2] turned out to be 21 min. On D(2) dopamine receptor, the concentration giving a half-maximal response (EC50) (in general, the concentration at which the effect is half-maximal) was > 10000 nM. Besides, on D(3) dopamine receptor, the EC50 worked out at 36 nM and the Emax (in general, the size of the effect at its maximum, as opposed to the concentration needed) was > 90%.

Regarding `CCCN1CCO[C@H](c2cc(O)cc(O)c2)C1`, the concentration for a half-maximal effect (EC50) on D(2) dopamine receptor was > 10000 nM. Moreover, at D(3) dopamine receptor, the concentration for a half-maximal effect (EC50) is 32 nM and the maximum response (Emax) was > 90%. Further, the clearance in data set [3] came to 188 mL/min/kg.

`Oc1cccc(C2CNCCO2)c1` (configuration not stated): the half-maximal effective concentration (EC50) on D(2) dopamine receptor stood at 7200 nM; at D(3) dopamine receptor, 864 nM.

On to `CNC[C@H](O)c1cccc(O)c1` [PHENYLEPHRINE], for which the clearance in data set [1] is 30 mL/min/kg.
